Measurements published in ChEMBL document CHEMBL1138767, “Macrocyclic inhibitors for peptide deformylase: a structure-activity relationship study of the ring size” (J Med Chem, 2004).
≈ marks a conversion by molar mass, not a printed value.

Tests used:
Escherichia coli = assay: The compound was tested in vitro for antibacterial activity against Escherichia coli; assay type: functional
Outline: (§1)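 Broth microdilution per NCCLS M7-A5 in cation-adjusted Mueller–Hinton broth; 5% lysed horse blood added for streptococci, Haemophilus Test Medium for Haemophilus. Inoculum ~5 × 10^5 CFU/mL from 16–20 h plate cultures. Twofold dilutions, final 0.03–32 µg/mL. Incubated 16–20 h at 35–37 °C (Haemophilus and Streptococcus: 24 h, 5% CO2). MIC is the lowest concentration with no visible growth, read visually.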

Peptide deformylase [1] = molecular target: T1, Peptide deformylase (Escherichia coli, UniProt Q9JN24); assay: Inhibitory effect against Escherichia coli peptide deformylase (PDF) by DPPI assay
T1 sequence (Q9JN24 whole entry): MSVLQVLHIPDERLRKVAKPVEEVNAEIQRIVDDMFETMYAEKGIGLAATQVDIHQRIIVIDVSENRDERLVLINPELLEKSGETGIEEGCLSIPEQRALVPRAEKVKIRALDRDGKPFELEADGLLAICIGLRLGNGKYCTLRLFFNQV
Outline: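 E. coli PDF (Co(II) cofactor) assayed continuously at room temperature in 50 mM Hepes, 10 mM NaCl, 5 mM DTT, pH 7.0. Read at 360 nm, initial rates from <30 s, no-PDF background subtracted. K_I from Michaelis–Menten fit.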

Peptide deformylase [2] = molecular target: T1, Peptide deformylase; assay: Inhibitory effect against Escherichia coli peptide deformylase (PDF) by AAP assay
Outline: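 E. coli PDF (Co(II) cofactor) 8 nM preincubated with 0–300 nM inhibitor 2 h on ice in 50 mM Hepes pH 7.0, 150 mM NaCl, 100 μM BSA. Reaction started at room temperature with 80 μM f-ML-pNA for 10 min, heat-quenched at 95 °C, then coupled with AAP. A405 measured, no-PDF background subtracted, conversion <20%. K_I* from Michaelis–Menten fit.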

[3] = molecular target: T2, Peptide deformylase (Escherichia coli) (UniProt Q9JN24); assay: Inhibition constant against Escherichia coli Peptide deformylase (PDF)
T2 sequence (whole entry): T1 sequence (Q9JN24 whole entry)

[4] = molecular target: T2, Peptide deformylase (Escherichia coli); assay: The inhibition constant was measured against Escherichia coli PDF (Peptide deformylase) by diluting a preformed EI* complex into a assay buffer containing f-Met-Lys-AMC and DPPI
Outline: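 E. coli PDF (Co(II) form) at 40–160 nM and inhibitor at 80–200 nM, preincubated 2 h on ice in 50 mM Hepes pH 7.0, 10 mM NaCl, 5 mM DTT with 100 µM BSA. Then diluted 10-fold into the same buffer with 270 µM f-Met-Lys-AMC and 0.1 U DPPI. Recovery of activity followed continuously at 360 nm; k6 taken from progress curves.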

Bacillus subtilis = assay: The compound was tested in vitro for antibacterial activity against Bacillus subtilis
Enterococcus faecalis = assay: The compound was tested in vitro for antibacterial activity against Enterococcus faecalis(ATCC 29212); assay type: functional; outline: as §1
Moraxella catarrhalis = assay: The compound was tested in vitro for antibacterial activity against Moraxella catarrhalis (ATCC 37054); assay type: functional; outline: as §1
Staphylococcus aureus = assay: The compound was tested in vitro for antibacterial activity against Staphylococcus aureus (ATCC 29213); assay type: functional; outline: as §1
Haemophilus influenzae = assay: The compound was tested in vitro for antibacterial activity against Haemophilus influenzae (ATCC 31517); assay type: functional; outline: as §1
Streptococcus pneumoniae [5] = assay: The compound was tested in vitro for antibacterial activity against Streptococcus pneumoniae (ATCC 6301); assay type: functional; outline: as §1
Streptococcus pneumoniae [6] = assay: The compound was tested in vitro for antibacterial activity against Streptococcus pneumoniae (ATCC 6303); assay type: functional; outline: as §1
Streptococcus pneumoniae [7] = assay: The compound was tested in vitro for antibacterial activity against Streptococcus pneumoniae (ATCC 49619); assay type: functional; outline: as §1
[8] = molecular target: T3, Interstitial collagenase (Homo sapiens) (UniProt P03956); assay: Inhibition of MMP-1 (matrix metalloprotease) at 10 uM
T3 sequence (whole entry): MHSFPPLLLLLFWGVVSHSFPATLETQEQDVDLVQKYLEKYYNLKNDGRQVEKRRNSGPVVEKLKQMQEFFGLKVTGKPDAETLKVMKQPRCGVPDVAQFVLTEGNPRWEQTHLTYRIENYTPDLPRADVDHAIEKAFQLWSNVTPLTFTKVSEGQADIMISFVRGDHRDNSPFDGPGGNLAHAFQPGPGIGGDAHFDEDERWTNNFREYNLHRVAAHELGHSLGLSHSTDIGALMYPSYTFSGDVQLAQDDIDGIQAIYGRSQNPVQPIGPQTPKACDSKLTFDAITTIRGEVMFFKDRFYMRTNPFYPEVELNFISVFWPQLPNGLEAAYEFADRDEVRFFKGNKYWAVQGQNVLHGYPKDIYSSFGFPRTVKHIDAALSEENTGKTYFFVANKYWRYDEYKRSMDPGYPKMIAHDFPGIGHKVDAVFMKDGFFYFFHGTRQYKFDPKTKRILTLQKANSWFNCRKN
Outline: (§2)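 Human MMP-1, -2, -3 or -9 (0.10 µg, added last to start the reaction) in 100 mM Tris, 100 mM NaCl, 10 mM CaCl2, 0.04% Brij-35. Contained 15 µM fluorogenic peptide substrate (Mca-P-K-G-Dpa-A-R-NH2 for MMP-1/-2) and inhibitor at 0, 1 or 10 µM. Remaining activity monitored continuously by fluorescence, excitation 320 nm, emission 405 nm.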

[9] = molecular target: Stromelysin-1 (Homo sapiens) (UniProt P08254); assay: Inhibition of MMP-3 (matrix metalloprotease) at 10 uM; outline: as §2
Chain of Stromelysin-1 (Homo sapiens) (P08254 100-477 limits assumed): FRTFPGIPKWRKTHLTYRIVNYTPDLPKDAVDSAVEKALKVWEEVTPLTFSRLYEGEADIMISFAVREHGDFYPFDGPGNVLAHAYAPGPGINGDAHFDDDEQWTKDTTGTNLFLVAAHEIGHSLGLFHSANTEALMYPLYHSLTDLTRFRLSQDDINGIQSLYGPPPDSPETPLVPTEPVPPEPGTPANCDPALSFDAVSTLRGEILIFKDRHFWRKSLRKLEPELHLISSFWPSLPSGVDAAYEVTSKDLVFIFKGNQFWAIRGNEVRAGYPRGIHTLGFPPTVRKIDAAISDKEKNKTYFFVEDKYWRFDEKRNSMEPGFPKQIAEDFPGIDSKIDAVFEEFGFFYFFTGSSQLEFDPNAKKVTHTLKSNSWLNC

[10] = molecular target: Matrix metalloproteinase-9 (Homo sapiens) (UniProt P14780); assay: Inhibition of MMP-9 (matrix metalloprotease) at 10 uM; outline: as §2
Chain of Matrix metalloproteinase-9 (Homo sapiens) (P14780 whole entry): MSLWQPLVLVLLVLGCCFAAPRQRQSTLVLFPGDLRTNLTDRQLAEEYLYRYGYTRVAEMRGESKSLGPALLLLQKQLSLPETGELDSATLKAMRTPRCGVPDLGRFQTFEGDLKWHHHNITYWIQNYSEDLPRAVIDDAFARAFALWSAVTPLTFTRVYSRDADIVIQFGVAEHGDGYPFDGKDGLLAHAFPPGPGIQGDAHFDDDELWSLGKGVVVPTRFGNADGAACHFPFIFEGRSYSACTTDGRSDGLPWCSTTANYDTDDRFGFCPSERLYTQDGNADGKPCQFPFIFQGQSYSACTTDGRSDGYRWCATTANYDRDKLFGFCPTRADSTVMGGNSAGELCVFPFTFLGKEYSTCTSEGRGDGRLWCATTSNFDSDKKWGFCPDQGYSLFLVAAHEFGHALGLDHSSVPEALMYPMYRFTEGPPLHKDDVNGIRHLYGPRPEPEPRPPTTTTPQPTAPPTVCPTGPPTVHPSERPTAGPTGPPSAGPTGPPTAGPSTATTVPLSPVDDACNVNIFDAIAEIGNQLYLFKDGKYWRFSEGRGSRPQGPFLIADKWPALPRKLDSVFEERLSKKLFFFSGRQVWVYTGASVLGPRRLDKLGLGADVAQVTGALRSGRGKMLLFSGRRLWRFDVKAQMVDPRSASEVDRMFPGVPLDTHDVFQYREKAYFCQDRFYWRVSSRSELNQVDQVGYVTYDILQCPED

[11] = molecular target: T3, Interstitial collagenase (Homo sapiens); assay: Inhibition of MMP-1 (matrix metalloprotease) at 1 uM; outline: as §2
[12] = molecular target: 72 kDa type IV collagenase (Homo sapiens) (UniProt P08253); assay: Inhibition of MMP-2 (matrix metalloprotease) at 10 uM; outline: as §2
Chain of 72 kDa type IV collagenase (Homo sapiens) (P08253 110-660 limits assumed): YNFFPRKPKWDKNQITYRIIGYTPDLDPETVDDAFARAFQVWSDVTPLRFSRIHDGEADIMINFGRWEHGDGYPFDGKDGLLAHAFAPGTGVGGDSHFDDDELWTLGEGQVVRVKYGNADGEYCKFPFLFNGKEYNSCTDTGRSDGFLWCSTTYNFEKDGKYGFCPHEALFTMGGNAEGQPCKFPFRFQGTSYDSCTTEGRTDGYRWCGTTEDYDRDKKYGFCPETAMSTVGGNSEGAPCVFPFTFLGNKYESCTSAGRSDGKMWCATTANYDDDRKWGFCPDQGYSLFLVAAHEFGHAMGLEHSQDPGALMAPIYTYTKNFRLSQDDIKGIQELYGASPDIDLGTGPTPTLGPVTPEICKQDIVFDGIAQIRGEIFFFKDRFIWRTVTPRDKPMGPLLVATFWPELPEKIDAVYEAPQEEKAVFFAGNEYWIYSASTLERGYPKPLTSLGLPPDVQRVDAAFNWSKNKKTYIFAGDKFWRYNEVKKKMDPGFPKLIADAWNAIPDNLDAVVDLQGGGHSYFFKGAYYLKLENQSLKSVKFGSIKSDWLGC

[13] = molecular target: Stromelysin-1 (Homo sapiens) (UniProt P08254); assay: Inhibition of MMP-3 (matrix metalloprotease) at 1 uM; outline: as §2
[14] = molecular target: Matrix metalloproteinase-9 (Homo sapiens) (UniProt P14780); assay: Inhibition of MMP-9 (matrix metalloprotease) at 1 uM; outline: as §2
[15] = molecular target: 72 kDa type IV collagenase (Homo sapiens) (UniProt P08253); assay: Inhibition of MMP-2 (matrix metalloprotease) at 1 uM; outline: as §2

Compound	MIC90 (Escherichia coli) [µg/mL]	Ki (Peptide deformylase [1]) [nM]	Ki (Peptide deformylase [2]; read-out: Ki) [nM]	K5 [3]	K6 [4]	MIC90 (Bacillus subtilis) [µg/mL]	inhibition [8] [%]	inhibition [9] [%]	inhibition [10] [%]	inhibition [11] [%]	inhibition [12] [%]	inhibition [13] [%]	inhibition [14] [%]	inhibition [15] [%]	further results
NCCCC[C@@H]1NC(=O)[C@@H](CN(O)C=O)CCCCCCCCCNC1=O	4 (≈ 10.4 µM)	92	3	0.12 min⁻¹	0.0042 min⁻¹	~8 (≈ 20.8 µM)									
CC(C)(C)[C@@H]1NC(=O)[C@@H](CN(O)C=O)CCCCCCCCCCCNC1=O	> 24	77	0.22	0.5 min⁻¹	0.0015 min⁻¹	0.08 (≈ 0.201 µM)									
CCCC[C@H](CN(O)C=O)C(=O)N[C@H](C(=O)N(C)C)C(C)(C)C		11		No Slow-Binding Behaviour	No Slow-Binding Behaviour										Ki (Peptide deformylase [2]): No Slow-Binding Behaviour
CC(C)(C)[C@@H]1NC(=O)[C@@H](CN(O)C=O)CCCCCCCCCNC1=O		109	0.33	1.2 min⁻¹	0.0038 min⁻¹	0.7 (≈ 1.89 µM)	14	9	9	7	8	3	5	4	MIC90 (Enterococcus faecalis): > 32 µg/mL; MIC90 (Moraxella catarrhalis): 0.62 µg/mL (≈ 1.68 µM); MIC90 (Staphylococcus aureus): 16 µg/mL (≈ 43.3 µM); MIC90 (Haemophilus influenzae): 0.5 µg/mL (≈ 1.35 µM); MIC90 (Streptococcus pneumoniae [5]): 4 µg/mL (≈ 10.8 µM); MIC90 (Streptococcus pneumoniae [6]): 2 µg/mL (≈ 5.41 µM); MIC90 (Streptococcus pneumoniae [7]): 4 µg/mL (≈ 10.8 µM)
NCCCC[C@@H]1NC(=O)[C@@H](CN(O)C=O)CCCCCCCCCCCCCCNC1=O	> 32		36	0.11 min⁻¹	0.018 min⁻¹	> 32	7	6	5	1	15	0	4	6	MIC90 (Enterococcus faecalis): 32 µg/mL (≈ 70.4 µM); MIC90 (Moraxella catarrhalis): 1 µg/mL (≈ 2.2 µM); MIC90 (Staphylococcus aureus): 32 µg/mL (≈ 70.4 µM); MIC90 (Haemophilus influenzae): 32 µg/mL (≈ 70.4 µM); MIC90 (Streptococcus pneumoniae [5]): > 32 µg/mL; MIC90 (Streptococcus pneumoniae [6]): > 32 µg/mL; MIC90 (Streptococcus pneumoniae [7]): > 32 µg/mL
CCCCCCNC(=O)[C@H](CCCCN)NC(=O)[C@H](CCCCC)CN(O)C=O				No Slow-Binding Behaviour	No Slow-Binding Behaviour		100	99	94	50	98	81	61	73	Ki (Peptide deformylase [2]): No Slow-Binding Behaviour
CC(=O)NCCCC[C@@H]1NC(=O)[C@@H](CN(O)C=O)CCCCCCCCCNC1=O		710	12	0.28 min⁻¹	0.0048 min⁻¹		13	8	8	3	20	0	8	17	
CC(C)(C)[C@@H]1NC(=O)[C@@H](CN(O)C=O)CCCCCCCCCCCCCCNC1=O	> 24		25	1 min⁻¹	0.01 min⁻¹	~16 (≈ 36.4 µM)	8	4	6	7	0	3	4	0	MIC90 (Enterococcus faecalis): > 32 µg/mL; MIC90 (Moraxella catarrhalis): < 0.03 µg/mL; MIC90 (Staphylococcus aureus): > 32 µg/mL; MIC90 (Haemophilus influenzae): > 32 µg/mL; MIC90 (Streptococcus pneumoniae [5]): 8 µg/mL (≈ 18.2 µM); MIC90 (Streptococcus pneumoniae [6]): 4 µg/mL (≈ 9.1 µM); MIC90 (Streptococcus pneumoniae [7]): 8 µg/mL (≈ 18.2 µM)
CCCC[C@H](CN(O)C=O)C(=O)N[C@@H](CCCCN)C(=O)Nc1ccccc1		23		No Slow-Binding Behaviour	No Slow-Binding Behaviour		97	73	89	50	55	68	54	34	Ki (Peptide deformylase [2]): No Slow-Binding Behaviour
CC(C)(C)[C@@H]1NC(=O)[C@@H](CN(O)C=O)CCCCCCCCNC1=O	> 24	63	13.7	0.02 min⁻¹	0.0061 min⁻¹	1.4 (≈ 3.94 µM)	1	20	11	0	15	3	8	10	
CC(C)(C)[C@@H]1NC(=O)[C@@H](CN(O)C=O)CCCCCCCCCCNC1=O	> 12	96	0.23	1.6 min⁻¹	0.0037 min⁻¹	0.2 (≈ 0.521 µM)									
